Assay results from ChEMBL document CHEMBL5724801, “EUbOPEN Chemogenomics Library - Multiplex” (2024).
Where “and” joins values, the source holds several entries; their conditions need not be identical. Equal values may be shown once.

How the values were obtained:
Assay type in all cases: toxicity, cell-based
Fibroblast = experiment: Multiplex assay against human fibroblast
Procedure, shortened: (§1)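 Compound was added to live cells that had been stained at seeding with Hoechst33342, BioTracker Green Microtubule Cytoskeleton Dye, MitoTracker Red and Annexin V Alexa Fluor 680, and imaging followed on a CQ1 microscope at 37°C and 5% CO2. CellPathfinder machine-learning gating divided cells into Hoechst high-intensity objects or normal cells, normal cells into healthy, pyknosed or fragmented nuclei, and pyknosed cells into mitotic or apoptotic. Tubulin, mitochondrial-mass and membrane-permeability phenotypes are per cents of healthy-nucleus cells.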

HEK-293T = experiment: Multiplex assay against HEK293T; details: human; procedure, shortened: as §1
U2OS = experiment: Multiplex assay against U2OS; details: human; procedure, shortened: as §1
[1] = 12 h, 1 µM, compound concentration 1 uM
[2] = 12 h, 10 µM, compound concentration 10 uM
[3] = 24 h, 1 µM, compound concentration 1 uM
[4] = 24 h, 10 µM, compound concentration 10 uM
[5] = 48 h, 1 µM, compound concentration 1 uM
[6] = 48 h, 10 µM, compound concentration 10 uM

## O=c1nc2[nH]c3ccccc3nc-2c(=O)[nH]1 [ALLOXAZINE]
Fibroblast; [1]
  Population Apoptotic (%): 56% and 37%
  Population Fragmented Nuclei (%): 16% and 26%
  Population Healthy Nuclei (%): 67% and 50%
  Population Hoechst High Intensity Objects (%): 5% and 3%
  Population Membrane Permeable-Phenotype (%): 0% and 6%
  Population Mitochondria Different-Phenotype (%): 2% and 3%
  Population Mitotic Cells (%): 43% and 62%
  Population Normal (%): 94% and 96%
  Population Pyknosed Nuclei (%): 16% and 23%
  Population Tubulin-Different-Phenotype (%): 23% and 33%
  Total Cell Count: 193 and 131
Fibroblast; [2]
  Population Apoptotic (%): 33% and 41%
  Population Fragmented Nuclei (%): 23% and 41%
  Population Healthy Nuclei (%): 60% and 38%
  Population Hoechst High Intensity Objects (%): 4% and 1%
  Population Membrane Permeable-Phenotype (%): 3%
  Population Mitochondria Different-Phenotype (%): 5% and 15%
  Population Mitotic Cells (%): 66% and 58%
  Population Normal (%): 95% and 98%
  Population Pyknosed Nuclei (%): 15% and 20%
  Population Tubulin-Different-Phenotype (%): 23% and 57%
  Total Cell Count: 158 and 86
Fibroblast; [3]
  Population Apoptotic (%): 52% and 36%
  Population Fragmented Nuclei (%): 17% and 31%
  Population Healthy Nuclei (%): 69% and 41%
  Population Hoechst High Intensity Objects (%): 3% and 4%
  Population Membrane Permeable-Phenotype (%): 0% and 2%
  Population Mitochondria Different-Phenotype (%): 2% and 0%
  Population Mitotic Cells (%): 47% and 63%
  Population Normal (%): 96% and 95%
  Population Pyknosed Nuclei (%): 12% and 27%
  Population Tubulin-Different-Phenotype (%): 21% and 31%
  Total Cell Count: 190 and 114
Fibroblast; [4]
  Population Apoptotic (%): 47% and 64%
  Population Fragmented Nuclei (%): 19% and 45%
  Population Healthy Nuclei (%): 64% and 32%
  Population Hoechst High Intensity Objects (%): 3%
  Population Membrane Permeable-Phenotype (%): 0%
  Population Mitochondria Different-Phenotype (%): 2% and 7%
  Population Mitotic Cells (%): 52% and 35%
  Population Normal (%): 96%
  Population Pyknosed Nuclei (%): 15% and 21%
  Population Tubulin-Different-Phenotype (%): 22% and 50%
  Total Cell Count: 153 and 82
Fibroblast; [5]
  Population Apoptotic (%): 71% and 39%
  Population Fragmented Nuclei (%): 14% and 30%
  Population Healthy Nuclei (%): 72% and 48%
  Population Hoechst High Intensity Objects (%): 9% and 3%
  Population Membrane Permeable-Phenotype (%): 0% and 9%
  Population Mitochondria Different-Phenotype (%): 1%
  Population Mitotic Cells (%): 28% and 60%
  Population Normal (%): 90% and 96%
  Population Pyknosed Nuclei (%): 13% and 20%
  Population Tubulin-Different-Phenotype (%): 23% and 56%
  Total Cell Count: 178 and 114
Fibroblast; [6]
  Population Apoptotic (%): 55% and 45%
  Population Fragmented Nuclei (%): 26% and 49%
  Population Healthy Nuclei (%): 61% and 36%
  Population Hoechst High Intensity Objects (%): 6% and 2%
  Population Membrane Permeable-Phenotype (%): 2% and 3%
  Population Mitotic Cells (%): 44% and 54%
  Population Normal (%): 93% and 97%
  Population Pyknosed Nuclei (%): 11% and 13%
  Population Tubulin-Different-Phenotype (%): 29% and 51%
  Total Cell Count: 164 and 81
HEK-293T; [1]
  Population Apoptotic (%): 27% and 44%
  Population Fragmented Nuclei (%): 8% and 4%
  Population Healthy Nuclei (%): 77% and 79%
  Population Hoechst High Intensity Objects (%): 8% and 7%
  Population Membrane Permeable-Phenotype (%): 0%
  Population Mitochondria Different-Phenotype (%): 44% and 66%
  Population Mitotic Cells (%): 72% and 55%
  Population Normal (%): 91% and 92%
  Population Pyknosed Nuclei (%): 13% and 15%
  Population Tubulin-Different-Phenotype (%): 33% and 25%
  Total Cell Count: 377 and 345
HEK-293T; [2]
  Population Apoptotic (%): 40% and 60%
  Population Fragmented Nuclei (%): 10% and 8%
  Population Healthy Nuclei (%): 71% and 70%
  Population Hoechst High Intensity Objects (%): 5% and 15%
  Population Membrane Permeable-Phenotype (%): 0%
  Population Mitochondria Different-Phenotype (%): 53% and 67%
  Population Mitotic Cells (%): 59% and 40%
  Population Normal (%): 94% and 84%
  Population Pyknosed Nuclei (%): 18% and 20%
  Population Tubulin-Different-Phenotype (%): 31% and 20%
  Total Cell Count: 362 and 323
HEK-293T; [3]
  Population Apoptotic (%): 22% and 33%
  Population Fragmented Nuclei (%): 10% and 7%
  Population Healthy Nuclei (%): 76% and 83%
  Population Hoechst High Intensity Objects (%): 4% and 7%
  Population Membrane Permeable-Phenotype (%): 0%
  Population Mitochondria Different-Phenotype (%): 24% and 41%
  Population Mitotic Cells (%): 77% and 66%
  Population Normal (%): 95% and 92%
  Population Pyknosed Nuclei (%): 12% and 8%
  Population Tubulin-Different-Phenotype (%): 19% and 12%
  Total Cell Count: 504 and 391
HEK-293T; [4]
  Population Apoptotic (%): 27% and 50%
  Population Fragmented Nuclei (%): 9%
  Population Healthy Nuclei (%): 77% and 72%
  Population Hoechst High Intensity Objects (%): 6% and 15%
  Population Membrane Permeable-Phenotype (%): 0%
  Population Mitochondria Different-Phenotype (%): 34% and 48%
  Population Mitotic Cells (%): 72% and 50%
  Population Normal (%): 93% and 84%
  Population Pyknosed Nuclei (%): 12% and 17%
  Population Tubulin-Different-Phenotype (%): 21% and 16%
  Total Cell Count: 491 and 371
HEK-293T; [5]
  Population Apoptotic (%): 32% and 27%
  Population Fragmented Nuclei (%): 14% and 11%
  Population Healthy Nuclei (%): 77% and 82%
  Population Hoechst High Intensity Objects (%): 3% and 4%
  Population Membrane Permeable-Phenotype (%): 1% and 0%
  Population Mitochondria Different-Phenotype (%): 18% and 26%
  Population Mitotic Cells (%): 67% and 72%
  Population Normal (%): 96% and 95%
  Population Pyknosed Nuclei (%): 8% and 6%
  Population Tubulin-Different-Phenotype (%): 13% and 12%
  Total Cell Count: 773 and 636
HEK-293T; [6]
  Population Apoptotic (%): 29% and 48%
  Population Fragmented Nuclei (%): 15% and 14%
  Population Healthy Nuclei (%): 76% and 78%
  Population Hoechst High Intensity Objects (%): 3% and 4%
  Population Membrane Permeable-Phenotype (%): 0%
  Population Mitochondria Different-Phenotype (%): 17% and 28%
  Population Mitotic Cells (%): 70% and 51%
  Population Normal (%): 96% and 95%
  Population Pyknosed Nuclei (%): 7% and 6%
  Population Tubulin-Different-Phenotype (%): 11% and 14%
  Total Cell Count: 700 and 531
U2OS; [1]
  Population Apoptotic (%): 70% and 75%
  Population Fragmented Nuclei (%): 25% and 15%
  Population Healthy Nuclei (%): 61% and 74%
  Population Hoechst High Intensity Objects (%): 2%
  Population Membrane Permeable-Phenotype (%): 5%
  Population Mitochondria Different-Phenotype (%): 0% and 5%
  Population Mitotic Cells (%): 29% and 25%
  Population Normal (%): 97%
  Population Pyknosed Nuclei (%): 12% and 10%
  Population Tubulin-Different-Phenotype (%): 3%
  Total Cell Count: 195 and 122
U2OS; [2]
  Population Apoptotic (%): 86% and 88%
  Population Fragmented Nuclei (%): 33% and 13%
  Population Healthy Nuclei (%): 59% and 78%
  Population Hoechst High Intensity Objects (%): 0% and 1%
  Population Membrane Permeable-Phenotype (%): 7%
  Population Mitochondria Different-Phenotype (%): 0% and 5%
  Population Mitotic Cells (%): 13% and 11%
  Population Normal (%): 99% and 98%
  Population Pyknosed Nuclei (%): 7%
  Population Tubulin-Different-Phenotype (%): 1% and 3%
  Total Cell Count: 212 and 119
U2OS; [3]
  Population Apoptotic (%): 73% and 57%
  Population Fragmented Nuclei (%): 24% and 16%
  Population Healthy Nuclei (%): 66% and 74%
  Population Hoechst High Intensity Objects (%): 1% and 2%
  Population Membrane Permeable-Phenotype (%): 4% and 5%
  Population Mitochondria Different-Phenotype (%): 1% and 5%
  Population Mitotic Cells (%): 26% and 42%
  Population Normal (%): 98% and 97%
  Population Pyknosed Nuclei (%): 8% and 9%
  Population Tubulin-Different-Phenotype (%): 2%
  Total Cell Count: 261 and 146
U2OS; [4]
  Population Apoptotic (%): 78% and 75%
  Population Fragmented Nuclei (%): 30% and 16%
  Population Healthy Nuclei (%): 61% and 80%
  Population Hoechst High Intensity Objects (%): 0% and 2%
  Population Membrane Permeable-Phenotype (%): 8% and 5%
  Population Mitochondria Different-Phenotype (%): 2% and 4%
  Population Mitotic Cells (%): 21% and 25%
  Population Normal (%): 99% and 97%
  Population Pyknosed Nuclei (%): 8% and 2%
  Population Tubulin-Different-Phenotype (%): 2% and 3%
  Total Cell Count: 237 and 148
U2OS; [5]
  Population Apoptotic (%): 84% and 76%
  Population Fragmented Nuclei (%): 19% and 18%
  Population Healthy Nuclei (%): 71% and 72%
  Population Hoechst High Intensity Objects (%): 1% and 6%
  Population Membrane Permeable-Phenotype (%): 1% and 4%
  Population Mitochondria Different-Phenotype (%): 1% and 2%
  Population Mitotic Cells (%): 15% and 23%
  Population Normal (%): 98% and 93%
  Population Pyknosed Nuclei (%): 9% and 8%
  Population Tubulin-Different-Phenotype (%): 1% and 2%
  Total Cell Count: 362 and 207
U2OS; [6]
  Population Apoptotic (%): 90% and 76%
  Population Fragmented Nuclei (%): 26% and 12%
  Population Healthy Nuclei (%): 66% and 79%
  Population Hoechst High Intensity Objects (%): 1%
  Population Membrane Permeable-Phenotype (%): 5% and 3%
  Population Mitochondria Different-Phenotype (%): 1%
  Population Mitotic Cells (%): 9% and 23%
  Population Normal (%): 98%
  Population Pyknosed Nuclei (%): 6% and 8%
  Population Tubulin-Different-Phenotype (%): 2%
  Total Cell Count: 321 and 210
